Compound activity: PubChem, several laboratories
UHRF1 MBD2 ctr: UHRF1 methylated DNA binding inhibitors, primary screen, counter-screen for MBD2 inhibitor project, biochemical, TR-FRET, human UHRF1, single concentration; UHRF1 binding to methylated oligo; 0.75% of 370,000 active; E3 ubiquitin-protein ligase UHRF1 (Homo sapiens), Q96T88; inhibition, % at 4.4 µM; in the data active means inhibition above about 21%;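 further: UHRF1 SRA domain binding a hemimethylated CpG hairpin DNA probe; 0% = median of test compound wells and 100% = reference inhibitor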
MBD2 DNA inh: inhibitors of MBD2 binding to methylated DNA, primary screen, biochemical, TR-FRET, DNA-binding domain, human; Methyl-CpG-binding domain protein 2 (Homo sapiens), Q9UBB5; MBD2 binding to methylated oligonucleotide; inhibition, % at 4.4 µM; 0.31% of 370,000 active; in the data active means inhibition above about 13%
NSD2 HMT inh: NSD2 histone methyltransferase inhibitors, primary screen, biochemical, AlphaScreen, single concentration, set 2. Histone-lysine N-methyltransferase NSD2 (Homo sapiens), O96028. inhibition, % at 12.5 µM. 0.54% of 310,000 active. NSD2 peptide methylation, 120 min; in the data active means inhibition above about 50%
Casp6 inh: human caspase-6 inhibitors, primary screen, biochemical, VEID-R110 fluorescence, single point, set 2 | 0.53% of 350,000 active | P55212 | inhibition, % at 12.5 µM | purified caspase-6, Z-VEID-R110 cleavage fluorescence;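 active means mean inhibition across replicates at least about 35%, with every replicate also reaching that limit, limit read from the data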;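 further: 0% = median of neutral control wells and 100% = no fluorescence left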
TDP2 absorb: human TDP2 enzyme inhibitors, primary screen, biochemical, epi absorbance, recombinant enzyme; Tyrosyl-DNA phosphodiesterase 2 (Homo sapiens), O95551; T5PNP hydrolysis, p-nitrophenol absorbance 415 nm; inhibition, % at 12.8 µM; 0.34% of 370,000 active; AID 720702, 2013;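 active means inhibition above the mean of all tested compounds plus 3 SD, set per campaign, cut at about 25% in these data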;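 further: 0% = DMSO with enzyme and 100% = buffer with substrate but no TDP2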
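Assay system: recombinant human TDP2 / Reagent: T5PNP substrate at 5 mM, a TopII-DNA adduct mimic / Measured by: epi absorbance from released p-nitrophenol / Evaluation: % inhibition relative to enzyme-containing and enzyme-free wells / Control set: enzyme-free and DMSO wells / Replicates: each compound tested once, singlicate / Schedule: enzyme reaction with compound for 2 h at 37 °C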
LEDGF integ inh: blockers of LEDGF/p75-dependent integrase strand transfer – biochemical, TR-FRET, high throughput, primary screen | TR-FRET IN-LEDGF/p75 DNA integration, Eu/Cy5 | 0.64% of 370,000 active | inhibition, % at 3.7 µM | AID 743269, 2014;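 active means inhibition above the screen-wide mean plus 3 SD, cut at about 13% in these data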;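 further: signal is the Cy5 over europium emission ratio at 671 and 618 nm; 0% = plate median of compound wells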
* hit, by the source's call; x = no result shown. The list is not random: actives were taken first. Their share in the collection is about 1.8%.

SMILES	UHRF1 MBD2 ctr	MBD2 DNA inh	NSD2 HMT inh	Casp6 inh	TDP2 absorb	LEDGF integ inh
N#C[C@@H]1[C@H](c2ccc(C3=CCCCC3)cc2)[C@H](CO)N1C(=O)c1ccccn1	x	x	x	0	x	x
O=C1NC(=Nc2ccccc2Cl)S/C1=C\c1cccc([N+](=O)[O-])c1O	-4	-6	60*	39*	1	9
CN(C)C(=O)c1ccc(-c2ccc(C3[C@@H]4CN(C(=O)C5CCOCC5)C[C@H]3N4)cc2)cc1 (some centres undefined)	x	x	x	-1	x	x
CCCN(CCC)Cc1cc(=O)oc2cc3c(cc12)CCC3	31*	-6	3	-1	0	-1
CCCCn1nnnc1C(CCSC)N1CCN(C/C=C/c2ccccc2)CC1 (centres undefined)	0	-5	x	-1	-5	2
CN(C)CCNC(=O)c1cccc(S(=O)(=O)Nc2ccccc2F)c1	9	3	-1	49*	-10	0
COc1ccc([Si](C)(C)[C@H]2[C@H](CC(=O)N(CCO)Cc3ccccc3)O[C@@]3(C(=O)N(C)c4ccccc43)[C@@H]2C)cc1	x	x	x	1	x	x
O/N=C1/CCc2cccc3cccc1c23	-3	0	0	x	3	3
CCCN(CCC)CCCNC(=O)c1cc2c(-c3ccc(OC)c(OC)c3)nn(C)c2s1	23*	7	36	-4	-7	-4
CCCc1nc2c(C)cc(Br)cn2c1Cc1ccccc1C(F)(F)F	22*	9	x	-3	-1	1
COc1ccccc1S(=O)(=O)N[C@@H]1CC[C@H](CC(=O)NCc2cc(F)cc(F)c2)O[C@H]1CO	x	x	x	-1	x	x
O=C(Nc1ccc(F)cc1F)Nc1csc2ccccc12	33*	0	-2	-3	-10	-5
Cc1ccccc1-c1cnc2c(c1)C(=O)N([C@@H](C)CO)C[C@@H](C)[C@H](CN(C)Cc1cccnc1)O2	x	x	x	1	x	x
Cc1cc(C(=O)N/N=C/c2sccc2C)no1	23*	2	-3	x	2	0
O=C(NC1CCC1)[C@@H]1[C@@H](CO)[C@@H]2Cn3c(ccc(-c4ccccc4)c3=O)[C@H]1N2	x	x	x	2	x	x
Cn1nc(-c2ccccc2)c(CN2CCN(c3ncccn3)CC2)c1Cl	34*	7	-2	0	12	7
Cc1cccc(NC(=O)CCS(=O)(=O)c2cccc3nonc23)c1C	27*	11	-4	2	0	-1
O=C(O)CN1C(=O)/C(=C\c2cc(Br)ccc2OCc2ccccc2Cl)SC1=S	-2	0	6	76*	2	4
Nc1ccn([C@@H]2O[C@H](CNCc3ccc(C#CCCO)cc3)[C@@H](O)[C@H]2O)c(=O)n1	-1	-2	x	-5	7	3
CCCCC(=O)/C=C/n1c(=S)oc2ccccc21	23*	8	3	-1	3	-2
O=C(C1CC1)N1CC2(C1)[C@@H](c1ccccc1)[C@@H](CO)N2CCC(F)(F)F	x	x	x	0	x	x
CCN(CC)C(=O)C1=C(C)N(Cc2ccc(OC)cc2)C(=O)C(CC(=O)NCCN2CCOCC2)C1 (centres undefined)	22*	9	x	4	-8	4
CC(C)CC#Cc1ccc2c(c1)O[C@H](CN(C)Cc1cccc(F)c1)[C@H](C)CN([C@@H](C)CO)S2(=O)=O	x	x	x	1	x	x
COC(=O)c1cn(C(=O)c2ccccc2Cl)c2ccccc12	25*	0	-21	1	8	0
COc1ccc(NC(=O)N(C)C[C@@H]2OCCCC[C@@H](C)Oc3ccc(NS(=O)(=O)c4ccc(Cl)cc4)cc3C(=O)N([C@@H](C)CO)C[C@H]2C)cc1	x	x	x	2	x	x
SMILES	UHRF1 MBD2 ctr	MBD2 DNA inh	NSD2 HMT inh	Casp6 inh	TDP2 absorb	LEDGF integ inh
Cc1cc(C)c2c(=N)c3ccccc3n(CCCCCCCCn3c4ccccc4c(=N)c4c(C)cc(C)nc43)c2n1	41*	28*	x	18	-7	-2
CC(=O)NC1C(=O)N(CCN2CCOCC2)c2ccc(Cl)cc21 (centres undefined)	-2	2	-3	40*	6	16*
C[C@@H]1CCCCO[C@H](CN(C)C(=O)Nc2cccc3ccccc23)[C@H](C)CN([C@@H](C)CO)C(=O)c2cc(NS(=O)(=O)c3ccc(Cl)cc3)ccc2O1	x	x	x	0	x	x
CCOc1ccc(C(=O)Nc2ccc3c(c2)OCO3)cc1OCC	25*	10	1	x	5	4
O=C(NCc1ccc(F)cc1)C1CCCN1S(=O)(=O)c1ccc(F)cc1 (centres undefined)	-1	3	0	2	-1	0
CC1c2cccn2CCN1S(=O)(=O)c1ccc(F)cc1 (centres undefined)	30*	6	4	2	8	2
CC(C)CNC(=O)C1(C)CCCN1C(=O)Cc1cccc2ccccc12 (centres undefined)	0	-1	1	54*	3	2
C[C@@H]1CCCCO[C@@H](CN(C)CC2CCCCC2)[C@@H](C)CN([C@H](C)CO)C(=O)c2cc(NC(=O)Nc3cccc4ccccc34)ccc2O1	x	x	x	0	x	x
O=C(C[C@@H]1C[C@@H]2c3cc(NS(=O)(=O)c4ccc(F)cc4)ccc3O[C@@H]2[C@H](CO)O1)NCc1ccc(Oc2ccccc2)cc1	23*	10	x	-1	-12	2
CSc1nnc(CNS(=O)(=O)c2ccc(Cl)cc2)n1C	26*	-3	-5	0	-3	-1
Cc1ccc(S(=O)(=O)Oc2ccccc2N2C(=O)C3C4CCC(C4)C3C2=O)cc1 (centres undefined)	0	1	-2	0	3	-4
COc1ccc(OCCCC(=O)OC(C)C(=O)Nc2ccc(S(N)(=O)=O)cc2)cc1 (centres undefined)	3	3	1	-1	-7	35*
C=CCC1c2cccc(C(=O)OC)c2C(=O)N1c1ccccc1 (centres undefined)	-4	-1	-3	x	3	0
CN1N=C(N)c2cn(C3OC(COP(=O)(O)O)C(O)C3O)c3ncnc1c23 (centres undefined)	-3	-8	-25	46*	14	-5
O=C(C[C@@H]1C[C@H]2c3cc(NC(=O)NC4CCCC4)ccc3O[C@H]2[C@H](CO)O1)NCc1ccc(-c2ccccc2)cc1	x	x	x	0	x	x
Cc1ccc(S(=O)(=O)N2CCN(C(=O)c3ccc4c(c3)OCO4)CC2)cc1	3	1	-2	1	-5	0
